Measurements collected from several papers.
Compare with care: the assays were run in different laboratories.
Target: Ephrin type-A receptor 8 (EPHA8, Homo sapiens, UniProt P29322)
Residues used in one study (P29322 28-1005): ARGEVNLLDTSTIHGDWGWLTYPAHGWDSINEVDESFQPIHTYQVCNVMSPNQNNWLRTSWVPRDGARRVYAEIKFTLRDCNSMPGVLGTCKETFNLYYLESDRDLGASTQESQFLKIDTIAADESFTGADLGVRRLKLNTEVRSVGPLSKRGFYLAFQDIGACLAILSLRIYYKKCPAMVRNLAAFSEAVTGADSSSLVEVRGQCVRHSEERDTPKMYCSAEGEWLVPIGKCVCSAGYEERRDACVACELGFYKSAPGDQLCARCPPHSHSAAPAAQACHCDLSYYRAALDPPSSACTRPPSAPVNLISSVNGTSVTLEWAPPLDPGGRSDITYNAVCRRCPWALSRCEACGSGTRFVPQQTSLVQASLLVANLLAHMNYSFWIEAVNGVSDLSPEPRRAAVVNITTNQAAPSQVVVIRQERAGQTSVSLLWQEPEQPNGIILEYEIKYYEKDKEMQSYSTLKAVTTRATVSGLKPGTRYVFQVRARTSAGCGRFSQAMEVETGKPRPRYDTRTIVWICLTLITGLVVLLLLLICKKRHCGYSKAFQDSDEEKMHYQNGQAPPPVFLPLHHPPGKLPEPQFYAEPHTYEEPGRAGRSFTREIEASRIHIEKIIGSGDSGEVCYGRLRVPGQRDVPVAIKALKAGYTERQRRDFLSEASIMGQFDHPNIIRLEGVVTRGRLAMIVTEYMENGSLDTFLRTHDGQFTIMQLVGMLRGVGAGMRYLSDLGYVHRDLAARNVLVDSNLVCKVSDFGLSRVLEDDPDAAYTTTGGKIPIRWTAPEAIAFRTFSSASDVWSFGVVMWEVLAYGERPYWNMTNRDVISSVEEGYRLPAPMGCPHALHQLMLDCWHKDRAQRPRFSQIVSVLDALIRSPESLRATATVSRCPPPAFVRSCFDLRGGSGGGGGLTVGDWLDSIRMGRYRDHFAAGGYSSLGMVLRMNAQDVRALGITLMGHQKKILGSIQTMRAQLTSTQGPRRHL

c1ccc(N2CCN(Cc3nc4ccccc4[nH]3)CC2)nc1  remaining binding (cell-free assay, competition with immobilised ligand; 1 µM): 100%
O=C(Nc1cnn(-c2csc(C(=O)NC3COC3)c2)c1)Nc1c(F)cccc1Cl  remaining activity (enzyme activity, inhibitor; 5 µM): 93.8%
CC(C)(C)c1nc2c(s1)c1nc(N)ncc1c1ccc(NS(=O)(=O)c3c(F)cccc3F)c(F)c12  remaining activity (enzyme activity, inhibitor, radiometric; 1 µM): 95%
O=C(O)c1cc(-c2ccc(C3CCNCC3)cc2)c2ccc(-c3ccc(C(F)(F)F)cc3)cc2c1  remaining binding (cell-free assay, competition with immobilised ligand; 1 µM): 100%
Cc1ccc(Nc2nccc(N(C)c3ccc4c(C)n(C)nc4c3)n2)cc1S(N)(=O)=O  inhibition (enzyme activity, inhibitor; 0.3 µM): 17%
O=C(NCc1ncc(C(F)(F)F)cc1Cl)c1ccc2c(c1)C1(CCS(=O)(=O)CC1)[C@@H](C1CC1)N2S(=O)(=O)c1ccc(F)cc1  remaining binding (cell-free assay, competition with immobilised ligand; 1 µM): 100%
CNC(=O)c1cc(Oc2ccc(NC(=O)Nc3ccc(Cl)c(C(F)(F)F)c3)cc2)ccn1  inhibition (enzyme activity, inhibitor; 10 µM): 89%
Cc1ccc(NC(=O)c2ccc(C)c(C(F)(F)F)c2)cc1C#Cc1nn(C2CCC(O)CC2)c2ncnc(N)c12 (stereo not drawn)  remaining signal (cell-free assay; 10 µM): 2%
Cc1ccc(C(=O)NCc2ccsc2)cc1C#Cc1cn(C(C)C)c2ncnc(N)c12  activity vs control (enzyme activity, inhibitor; 1 µM): 6%
COc1cc(-c2cc(-c3ccc(N4CCNCC4)cc3)cnc2C)cc(OC)c1OC  inhibition (enzyme activity, inhibitor; 0.1 µM): 3%
CC/C(=N\NC(=O)NCc1cccc(O)c1)c1ccc(O)c(C)c1O  inhibition (enzyme activity, inhibitor; 0.1 µM): -0.5%
Cc1nc(Cc2cccc(C(F)(F)F)c2)sc1-c1ccc(C(N)=O)nc1  remaining binding (cell-free assay, competition with immobilised ligand; 1 µM): 100%
CNC(=O)c1cc2c(Oc3ccc(NC(=O)C4(C(=O)Nc5ccc(F)cc5)CC4)cc3)ccnc2cc1OC  inhibition (enzyme activity, inhibitor, radiometric; 1 µM): 102%
O=C(NC[C@@H]1[C@H]2CN(C(=O)OCc3cc(C(F)(F)F)cc(C(F)(F)F)c3)C[C@@H]12)c1ccc2[nH]nnc2c1  remaining binding (cell-free assay, competition with immobilised ligand; 1 µM): 100%
O=C1NC(=O)c2cc(Nc3ccc(F)cc3)c(Nc3ccc(F)cc3)cc21  remaining signal (cell-free assay; 0.5 µM): 95.5%
O=C(NCCCC1CCCCC1)c1ccc(CNC(=O)c2cnn(-c3ccccc3)c2C(F)(F)F)cc1  remaining binding (cell-free assay, competition with immobilised ligand; 0.1 µM): 95%
CC(C)(O)[C@H]1CC[C@H](Nc2ccc3ncc(-c4cccc(C(F)(F)F)c4)n3n2)CC1  remaining activity (enzyme activity, inhibitor; 1 µM): 84.3%
O=C1Nc2ccc(Cl)cc2C1=Cc1cc(Cl)c(O)c(Cl)c1  remaining signal (cell-free assay; 0.5 µM): 91.5%
COc1cc2ncnc(Nc3ccc(Oc4ccccc4)cc3C)c2cc1OC  inhibition (enzyme activity, inhibitor; 1 µM): 21%
CCCS(=O)(=O)Nc1ccc(F)c(C(=O)c2c[nH]c3ncc(-c4ccc(Cl)cc4)cc23)c1F  inhibition (enzyme activity, inhibitor; 1 µM): < 20%
Cc1cnc(NC2CCOCC2)nc1-n1cnc(C(=O)NC(CN)c2cc(F)cc(Cl)c2)c1 (stereo not drawn)  remaining activity (enzyme activity, inhibitor, radiometric; 1 µM): 95%
